According to ChEMBL document CHEMBL3600341, “Discovery of a series of novel compounds with moderate anti-hepatitis C virus NS3 protease activity in vitro” (Bioorg Med Chem, 2015):

experiment: Inhibition of HCV NS3/4A protease using RET S1 as substrate preincubated for 10 mins followed by substrate addition measured for 30 mins by FRET analysis; design: species or system Hepacivirus hominis
How it was run: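 NS3/4A protease activity followed by intramolecular FRET with quenched-fluorogenic substrate Ac-DED(EDANS)EEAbuY[COO]ASK(DABCYL). Buffer 30 mM HEPES pH 7.5, 40% glycerol, 10 mM DTT, 2% DMSO. Ten-dose 4-fold serial dilution of compound in DMSO; 10 min preincubation, substrate added to start. Kinetic read 30 min, ex 335 nm/em 495 nm. IC50 from percent inhibition versus inhibitor concentration.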

SMILES	IC50
Cc1ccc(S(=O)(=O)NC(=O)[C@H](CC(C)C)NC(=O)[C@@H]2C[C@H](n3cc(-c4ccccc4)nn3)CN2C(=O)[C@@H](NC(=O)c2ccco2)C(C)(C)C)cc1	34 µM
COc1ccc(C(=O)N[C@H]2C[C@@H](C(=O)N[C@@H](CC(C)C)C(=O)NS(=O)(=O)C3CC3)N(C(=O)[C@@H](NC(=O)OC(C)(C)C)C(C)(C)C)C2)cc1	> 100 µM
CC(C)C[C@H](NC(=O)[C@@H]1C[C@H](NC(=O)c2ccc3ccccc3c2)CN1C(=O)[C@@H](NC(=O)OC(C)(C)C)C(C)(C)C)C(=O)NS(=O)(=O)C1CC1	> 100 µM
Cc1ccc(S(=O)(=O)NC(=O)[C@H](CC(C)C)NC(=O)[C@@H]2C[C@H](n3cc(-c4ccccc4)nn3)CN2C(=O)[C@@H](NC(=O)c2cccs2)C2CCCCC2)cc1	1.9 µM
Cc1ccc(S(=O)(=O)NC(=O)[C@H](CC(C)C)NC(=O)[C@@H]2C[C@H](n3cc(-c4ccccc4)nn3)CN2C(=O)[C@H](Cc2ccccc2)NC(=O)C(C)C)cc1	> 100 µM
Cc1ccc(S(=O)(=O)NC(=O)[C@H](CC(C)C)NC(=O)[C@@H]2C[C@H](n3cc(-c4ccccc4)nn3)CN2C(=O)[C@@H](NC(=O)c2ccccc2)C2CCCCC2)cc1	2.5 µM
Cc1ccc(S(=O)(=O)NC(=O)[C@H](CC(C)C)NC(=O)[C@@H]2C[C@H](n3cc(-c4ccccc4)nn3)CN2C(=O)[C@H](Cc2ccccc2)NC(=O)OC(C)(C)C)cc1	5.9 µM
CC(C)(C)OC(=O)N[C@H](C(=O)N1C[C@@H](n2cc(-c3ccccc3)nn2)C[C@H]1C(=O)N[C@H](Cc1ccccc1)C(=O)NS(=O)(=O)C1CC1)C(C)(C)C	> 100 µM
Cc1ccc(S(=O)(=O)NC(=O)[C@H](CC(C)C)NC(=O)[C@@H]2C[C@H](n3cc(-c4ccccc4)nn3)CN2C(=O)[C@@H](NC(=O)OC(C)(C)C)C(C)(C)C)cc1	> 100 µM
CCC[C@H](NC(=O)[C@@H]1[C@H]2CCC[C@H]2CN1C(=O)[C@@H](NC(=O)[C@@H](NC(=O)c1cnccn1)C1CCCCC1)C(C)(C)C)C(=O)C(=O)NC1CC1 [TELAPREVIR]	0.45 µM
O=C(N[C@H](C(=O)N1C[C@@H](n2cc(-c3ccccc3)nn2)C[C@H]1C(=O)N[C@H](Cc1ccccc1)C(=O)NS(=O)(=O)C1CC1)C1CCCCC1)OCc1ccccc1	4.5 µM
CC(C)C[C@H](NC(=O)OC(C)(C)C)C(=O)N1C[C@@H](n2cc(-c3ccccc3)nn2)C[C@H]1C(=O)N[C@H](Cc1ccccc1)C(=O)NS(=O)(=O)C1CC1	> 100 µM
Cc1ccc(S(=O)(=O)NC(=O)[C@H](CC(C)C)NC(=O)[C@@H]2C[C@H](n3cc(-c4ccccc4)nn3)CN2C(=O)[C@H](Cc2c[nH]c3ccccc23)NC(=O)OC(C)(C)C)cc1	5.6 µM
O=C(N[C@H](C(=O)N1C[C@@H](n2cc(-c3ccccc3)nn2)C[C@H]1C(=O)N[C@H](Cc1ccccc1)C(=O)NS(=O)(=O)C1CC1)C1CCCCC1)c1ccccc1	7.4 µM
Cc1cccc(Nc2ccccc2C(=O)N[C@H]2C[C@@H](C(=O)N[C@@H](CC(C)C)C(=O)NS(=O)(=O)C3CC3)N(C(=O)[C@@H](NC(=O)OC(C)(C)C)C(C)(C)C)C2)c1C	2.1 µM
CC(C)(C)OC(=O)N[C@@H](Cc1ccccc1)C(=O)N1C[C@@H](n2cc(-c3ccccc3)nn2)C[C@H]1C(=O)N[C@H](Cc1ccccc1)C(=O)NS(=O)(=O)C1CC1	7.1 µM
CC(C)(C)OC(=O)N[C@H](C(=O)N1C[C@@H](n2cc(-c3ccccc3)nn2)C[C@H]1C(=O)N[C@H](Cc1ccccc1)C(=O)NS(=O)(=O)C1CC1)C1CCCCC1	72 µM
CC(C)C(=O)N[C@H](C(=O)N1C[C@@H](n2cc(-c3ccccc3)nn2)C[C@H]1C(=O)N[C@H](Cc1ccccc1)C(=O)NS(=O)(=O)C1CC1)C1CCCCC1	> 100 µM
